The source of these data is ChEMBL document CHEMBL4732196, “Structural optimization towards promising β-methyl-4-acrylamido quinoline derivatives as PI3K/mTOR dual inhibitors for anti-cancer therapy: The in vitro and in vivo biological evaluation” (Eur J Med Chem, 2021).

For series [1], the target named is Activin receptor type-2A (Homo sapiens) (UniProt P27037). The experiment in a line: Inhibition of human partial length ACVR2A (V171 to T499 residues) expressed in bacterial system assessed as residual activity at 10 uM by kinome scan method relative to control. In short, it runs like this: (§1)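 KINOMEscan binding assay, test compound at 10 μM against a 52-kinase panel. % Ctrl = (compound signal − positive control signal)/(negative control signal − positive control signal) × 100, with DMSO as negative control (100%) and a positive control (0%).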

The target of series [2] is BMP-2-inducible protein kinase (Homo sapiens) (UniProt Q9NSY1). The experiment in a line: Inhibition of human partial length BIKE (S34 to N329 residues) expressed in bacterial system assessed as residual activity at 10 uM by kinome scan method relative to control. In a few lines: as §1
Series [3] deals with Mitotic checkpoint serine/threonine-protein kinase BUB1 (Homo sapiens) (UniProt O43683). Briefly: Inhibition of human partial length BUB1 (Q724 to K1085 residues) expressed in bacterial system assessed as residual activity at 10 uM by kinome scan method relative to control. In a few lines: as §1
Series [4] deals with Serine/threonine-protein kinase/endoribonuclease IRE1 (Homo sapiens) (UniProt O75460). The experiment in a line: Inhibition of human partial length ERN1 (S551 to E852 residues) expressed in mammalian expression system assessed as residual activity at 10 uM by kinome scan method relative to control. In a few lines: as §1
Series [5] deals with Cyclin-G-associated kinase (Homo sapiens) (UniProt O14976). The experiment in a line: Inhibition of human partial length GAK (G13 to Y338 residues) expressed in bacterial expression system assessed as residual activity at 10 uM by kinome scan method relative to control. In a few lines:
as §1

In series [6] the target is Mitogen-activated protein kinase kinase kinase 4 (Homo sapiens) (UniProt Q9Y6R4). Briefly: Inhibition of human partial length MAP3K4 (G1319 to E1608 residues) expressed in bacterial expression system assessed as residual activity at 10 uM by kinome scan method relative to control. In short, it runs like this: as §1
The target in series [7] is T1, Serine/threonine-protein kinase mTOR (Homo sapiens, UniProt P42345). The experiment in a line: Inhibition of human partial length mTOR (L1382 to W2549 residues) expressed in mammalian expression system assessed as residual activity at 10 uM by kinome scan method relative to control. In a few lines: (§2)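 KINOMEscan competitive binding screen at 10 μM test compound against a 52-kinase panel. Output is % Ctrl = (test signal − positive control signal)/(negative control signal − positive control signal) × 100. DMSO is the negative control (100%) and the positive control is set to 0%.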

Series [8] addresses Cyclin-dependent kinase 14 (Homo sapiens) (UniProt O94921). Briefly: Inhibition of human full length PFTK1 (M1 to H451 residues) expressed in bacterial expression system assessed as residual activity at 10 uM by kinome scan method relative to control. In a few lines: as §1
Series [9] deals with Phosphatidylinositol 3-kinase C2 domain-containing subunit gamma (Homo sapiens) (UniProt O75747). The experiment in a line: Inhibition of human partial length PIK3C2G (M1 to I1446 residues) expressed in mammalian expression system assessed as residual activity at 10 uM by kinome scan method relative to control. In a few lines:
as §1

Series [10] deals with Phosphatidylinositol 4,5-bisphosphate 3-kinase catalytic subunit alpha isoform (Homo sapiens, UniProt P42336). The experiment in a line: Inhibition of human partial length PIK3CA (R108 to N1068 residues) expressed in mammalian expression system assessed as residual activity at 10 uM by kinome scan method relative to control. In short, it runs like this:
as §2

The target of series [11] is Phosphatidylinositol 4,5-bisphosphate 3-kinase catalytic subunit delta isoform (Homo sapiens) (UniProt O00329). The experiment in a line: Inhibition of human partial length PIK3CD (R108 to Q1044 residues) expressed in mammalian expression system assessed as residual activity at 10 uM by kinome scan method relative to control. In short, it runs like this:
as §2

Series [12] addresses Phosphatidylinositol 4-phosphate 5-kinase type-1 alpha (Homo sapiens) (UniProt Q99755). The experiment in a line: Inhibition of human full length PIP5K1A (M1 to H562 residues) expressed in bacterial expression system assessed as residual activity at 10 uM by kinome scan method relative to control. In a few lines: as §1
In series [13] the target is Phosphatidylinositol 4-phosphate 5-kinase type-1 gamma (Homo sapiens) (UniProt O60331). The experiment in a line: Inhibition of human full length PIP5K1C (M1 to H562 residues) expressed in bacterial expression system assessed as residual activity at 10 uM by kinome scan method relative to control. In a few lines:
as §1

Series [14] deals with Membrane-associated tyrosine- and threonine-specific cdc2-inhibitory kinase (Homo sapiens) (UniProt Q99640). The experiment in a line: Inhibition of human partial length PKMYT1 (A88 to G366 residues) expressed in bacterial expression system assessed as residual activity at 10 uM by kinome scan method relative to control. In a few lines:
as §2

Series [15] concerns the target Receptor-interacting serine/threonine-protein kinase 1 (Homo sapiens) (UniProt Q13546). The experiment in a line: Inhibition of human partial length RIPK1 (M1 to K305 residues) expressed in bacterial expression system assessed as residual activity at 10 uM by kinome scan method relative to control. In short, it runs like this: as §2
Series [16] addresses Receptor-interacting serine/threonine-protein kinase 4 (Homo sapiens) (UniProt P57078). Briefly: Inhibition of human partial length RIPK4 (M1 to V303 residues) expressed in mammalian expression system assessed as residual activity at 10 uM by kinome scan method relative to control. In a few lines: as §2
Series [17] addresses Phosphatidylinositol 3-kinase catalytic subunit type 3 (Homo sapiens) (UniProt Q8NEB9). Briefly: Inhibition of human partial length VPS34 (S282 to H879 residues) expressed in mammalian expression system assessed as residual activity at 10 uM by kinome scan method relative to control. In a few lines: as §2
The target in series [18] is T1, Serine/threonine-protein kinase mTOR. Briefly: Inhibition of mTOR in human U87MG cells assessed as suppression of phosphorylation of S6 ribosomal at Ser235/236 residues at 25 nM after 3 hrs by Western blot analysis. Type of series: cell-based. The conditions noted are these: U87. In short, it runs like this:
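U87MG cells were seeded at 1×10^6 per well and held overnight at 37 °C, 5% CO2. They were then exposed to a range of inhibitor concentrations for 3 h at 37 °C. Phospho-Akt (Ser473, Thr308), phospho-S6 (Ser235/236) and phospho-4E-BP1 (Thr37/46) were measured by Western blot with GAPDH as loading control. Bands were quantified as mean ± SD of 3 biological replicates against untreated cells.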
Background: A western blot detects proteins with antibodies after separation by electrophoresis.

A short description of series [19]: Half life in Sprague-Dawley rat at 5 mg/kg, po. Type of series: ADME, organism-based. The conditions noted are these: in vivo. In short, it runs like this:
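Male Sprague-Dawley rats (n = 3) given a single oral gavage of 5 mg/kg as a homogeneous opaque suspension in 0.5% methylcellulose; plasma concentration-time curves used to derive mean PK parameters.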

The nature of series [20]: MRT(0 to t) in Sprague-Dawley rat at 5 mg/kg, po. The class given is ADME, organism-based. The conditions noted are these: in vivo. In short, it runs like this:
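Male Sprague-Dawley rats (n = 3) received a single 5 mg/kg oral gavage dose formulated as a suspension in 0.5% methylcellulose. Plasma concentration-time curves were recorded and mean PK parameters derived.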

For another series, the system named is U-87 MG. Briefly: Antitumour activity against human U87MG cells xenografted in ICR nude mouse assessed as tumour growth inhibition at 60 mg/kg, po every other day for 24 days relative to control. The class given is functional, organism-based. The conditions noted are these: U-87MG ATCC, time 24.0 day. In short, it runs like this:
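Male ICR nude mice inoculated subcutaneously with 5 × 10⁶ U87MG cells. Once tumours reached about 200 mm³, mice were randomised and dosed by oral gavage every other day for 24 days. Tumour volume (length × width² × 0.5) and body weight recorded every 4 days. Inhibition = 100 × {1 − [(final − initial volume) treated]/[(final − initial volume) vehicle]}.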
On the technique in general: In xenograft studies the graft and the host belong to different species.

The source made the active and inactive calls. No cut-off for these calls is given here.

BMP-2-inducible protein kinase (Homo sapiens), sequence (Q9NSY1 whole entry, looked up, the tested form may be a part): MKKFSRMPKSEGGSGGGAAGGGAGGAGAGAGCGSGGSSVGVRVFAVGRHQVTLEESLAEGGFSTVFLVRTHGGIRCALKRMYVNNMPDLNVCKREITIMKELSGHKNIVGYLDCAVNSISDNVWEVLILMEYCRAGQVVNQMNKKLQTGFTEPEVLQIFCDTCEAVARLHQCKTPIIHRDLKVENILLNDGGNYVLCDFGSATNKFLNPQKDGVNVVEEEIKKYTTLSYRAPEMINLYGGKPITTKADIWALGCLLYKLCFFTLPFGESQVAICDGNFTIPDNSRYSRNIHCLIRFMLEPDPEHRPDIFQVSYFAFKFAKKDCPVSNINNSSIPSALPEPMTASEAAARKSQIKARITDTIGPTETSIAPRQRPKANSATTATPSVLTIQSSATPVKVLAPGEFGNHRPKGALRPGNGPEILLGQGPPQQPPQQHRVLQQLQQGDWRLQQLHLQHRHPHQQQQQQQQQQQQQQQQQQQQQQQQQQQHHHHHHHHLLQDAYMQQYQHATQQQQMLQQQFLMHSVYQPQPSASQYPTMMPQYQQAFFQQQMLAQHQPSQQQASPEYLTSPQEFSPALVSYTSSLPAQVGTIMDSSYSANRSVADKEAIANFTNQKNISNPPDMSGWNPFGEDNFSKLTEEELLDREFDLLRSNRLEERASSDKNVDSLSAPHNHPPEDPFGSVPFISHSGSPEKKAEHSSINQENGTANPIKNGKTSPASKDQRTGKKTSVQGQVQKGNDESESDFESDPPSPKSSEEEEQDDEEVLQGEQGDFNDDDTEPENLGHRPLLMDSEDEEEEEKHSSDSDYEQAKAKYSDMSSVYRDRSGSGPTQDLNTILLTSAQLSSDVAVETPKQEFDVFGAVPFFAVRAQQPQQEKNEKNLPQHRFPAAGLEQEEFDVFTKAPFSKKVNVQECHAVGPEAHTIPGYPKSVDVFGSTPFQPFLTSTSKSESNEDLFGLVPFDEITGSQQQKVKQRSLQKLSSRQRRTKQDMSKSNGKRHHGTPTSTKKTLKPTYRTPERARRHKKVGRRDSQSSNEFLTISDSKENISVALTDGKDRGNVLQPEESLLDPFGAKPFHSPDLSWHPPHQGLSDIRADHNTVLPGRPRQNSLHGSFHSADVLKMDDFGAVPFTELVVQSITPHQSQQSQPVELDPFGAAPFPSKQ
Cyclin-dependent kinase 14 (Homo sapiens), sequence (O94921 whole entry, the tested form may be a part): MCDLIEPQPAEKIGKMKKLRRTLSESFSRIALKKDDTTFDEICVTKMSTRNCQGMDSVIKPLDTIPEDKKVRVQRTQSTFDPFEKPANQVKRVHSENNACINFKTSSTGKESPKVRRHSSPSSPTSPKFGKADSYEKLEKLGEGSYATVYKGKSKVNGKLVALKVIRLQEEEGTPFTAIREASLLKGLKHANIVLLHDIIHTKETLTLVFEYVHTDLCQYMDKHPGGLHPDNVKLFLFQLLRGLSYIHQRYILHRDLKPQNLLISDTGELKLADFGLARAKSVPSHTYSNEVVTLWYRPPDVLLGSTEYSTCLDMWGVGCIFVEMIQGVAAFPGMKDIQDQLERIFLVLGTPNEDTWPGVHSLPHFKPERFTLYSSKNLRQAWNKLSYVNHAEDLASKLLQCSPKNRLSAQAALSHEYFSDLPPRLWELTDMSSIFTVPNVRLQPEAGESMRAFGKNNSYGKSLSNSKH
Receptor-interacting serine/threonine-protein kinase 4 (Homo sapiens), sequence (P57078 whole entry, the tested form may be a part): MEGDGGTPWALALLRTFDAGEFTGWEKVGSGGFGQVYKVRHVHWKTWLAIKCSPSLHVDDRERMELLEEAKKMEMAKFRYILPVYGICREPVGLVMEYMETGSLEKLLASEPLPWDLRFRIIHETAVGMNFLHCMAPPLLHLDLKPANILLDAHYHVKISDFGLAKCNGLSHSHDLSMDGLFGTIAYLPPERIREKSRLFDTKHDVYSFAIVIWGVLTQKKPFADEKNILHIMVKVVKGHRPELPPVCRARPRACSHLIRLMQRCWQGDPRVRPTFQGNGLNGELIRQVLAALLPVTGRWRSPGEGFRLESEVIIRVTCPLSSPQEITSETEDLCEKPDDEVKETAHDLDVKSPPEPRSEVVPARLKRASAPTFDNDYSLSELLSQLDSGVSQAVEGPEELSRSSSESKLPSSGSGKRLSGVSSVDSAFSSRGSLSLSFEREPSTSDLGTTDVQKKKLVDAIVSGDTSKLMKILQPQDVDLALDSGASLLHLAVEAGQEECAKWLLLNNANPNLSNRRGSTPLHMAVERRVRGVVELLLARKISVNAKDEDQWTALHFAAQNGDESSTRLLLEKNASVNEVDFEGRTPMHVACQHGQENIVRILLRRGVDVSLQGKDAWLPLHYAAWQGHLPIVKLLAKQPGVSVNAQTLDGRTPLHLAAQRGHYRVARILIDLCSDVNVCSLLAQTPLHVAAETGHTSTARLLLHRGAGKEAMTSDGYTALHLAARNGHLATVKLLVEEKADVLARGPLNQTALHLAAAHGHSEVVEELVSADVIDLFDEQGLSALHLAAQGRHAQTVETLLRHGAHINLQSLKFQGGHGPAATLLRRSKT
Phosphatidylinositol 4,5-bisphosphate 3-kinase catalytic subunit alpha isoform, sequence (P42336 whole entry, the tested form may be a part, canonical isoform): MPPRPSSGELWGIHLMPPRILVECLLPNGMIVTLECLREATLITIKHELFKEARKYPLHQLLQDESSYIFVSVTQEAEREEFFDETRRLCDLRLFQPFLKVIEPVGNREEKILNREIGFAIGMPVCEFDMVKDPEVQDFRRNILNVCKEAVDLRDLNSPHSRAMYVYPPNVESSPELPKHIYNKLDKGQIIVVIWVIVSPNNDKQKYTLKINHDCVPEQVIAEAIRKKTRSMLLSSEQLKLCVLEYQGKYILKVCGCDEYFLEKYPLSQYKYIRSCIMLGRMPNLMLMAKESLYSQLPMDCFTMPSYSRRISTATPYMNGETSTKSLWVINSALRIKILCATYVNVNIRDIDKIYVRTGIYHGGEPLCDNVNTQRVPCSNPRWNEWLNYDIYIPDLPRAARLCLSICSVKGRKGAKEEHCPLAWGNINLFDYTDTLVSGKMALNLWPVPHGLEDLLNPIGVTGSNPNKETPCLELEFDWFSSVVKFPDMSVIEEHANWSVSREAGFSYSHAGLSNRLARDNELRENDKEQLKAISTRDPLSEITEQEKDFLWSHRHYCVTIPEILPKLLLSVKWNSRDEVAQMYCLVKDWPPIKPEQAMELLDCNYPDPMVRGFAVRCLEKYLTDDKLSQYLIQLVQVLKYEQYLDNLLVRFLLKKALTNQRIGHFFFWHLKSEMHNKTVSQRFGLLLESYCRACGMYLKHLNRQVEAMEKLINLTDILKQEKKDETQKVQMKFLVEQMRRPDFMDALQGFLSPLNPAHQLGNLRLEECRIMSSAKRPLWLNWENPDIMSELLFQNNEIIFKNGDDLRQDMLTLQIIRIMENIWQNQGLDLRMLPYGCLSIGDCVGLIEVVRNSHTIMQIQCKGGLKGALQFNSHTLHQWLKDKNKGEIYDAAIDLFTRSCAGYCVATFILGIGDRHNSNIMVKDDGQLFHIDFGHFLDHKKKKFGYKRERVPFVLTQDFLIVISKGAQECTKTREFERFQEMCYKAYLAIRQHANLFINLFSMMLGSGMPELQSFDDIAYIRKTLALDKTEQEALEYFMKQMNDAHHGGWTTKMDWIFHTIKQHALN
Phosphatidylinositol 4-phosphate 5-kinase type-1 gamma (Homo sapiens), sequence (O60331 whole entry, the tested form may be a part): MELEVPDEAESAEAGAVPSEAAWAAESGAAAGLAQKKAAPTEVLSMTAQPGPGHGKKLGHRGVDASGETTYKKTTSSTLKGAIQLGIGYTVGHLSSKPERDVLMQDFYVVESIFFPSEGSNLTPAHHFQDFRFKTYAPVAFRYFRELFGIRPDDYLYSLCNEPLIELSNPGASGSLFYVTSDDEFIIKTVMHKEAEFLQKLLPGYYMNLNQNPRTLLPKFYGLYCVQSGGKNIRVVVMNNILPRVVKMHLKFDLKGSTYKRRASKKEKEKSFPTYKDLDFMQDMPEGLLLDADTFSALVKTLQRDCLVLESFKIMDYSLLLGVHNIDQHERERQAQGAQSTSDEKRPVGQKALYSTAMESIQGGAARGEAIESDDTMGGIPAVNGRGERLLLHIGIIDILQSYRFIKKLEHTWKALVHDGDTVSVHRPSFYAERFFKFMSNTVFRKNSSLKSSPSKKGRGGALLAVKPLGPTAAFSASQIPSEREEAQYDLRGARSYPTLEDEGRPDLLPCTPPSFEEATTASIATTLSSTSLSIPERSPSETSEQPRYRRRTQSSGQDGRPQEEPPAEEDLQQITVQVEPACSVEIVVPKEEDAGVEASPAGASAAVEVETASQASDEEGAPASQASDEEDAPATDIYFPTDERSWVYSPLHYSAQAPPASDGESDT
Activin receptor type-2A (Homo sapiens), sequence (P27037 whole entry, the tested form may be a part): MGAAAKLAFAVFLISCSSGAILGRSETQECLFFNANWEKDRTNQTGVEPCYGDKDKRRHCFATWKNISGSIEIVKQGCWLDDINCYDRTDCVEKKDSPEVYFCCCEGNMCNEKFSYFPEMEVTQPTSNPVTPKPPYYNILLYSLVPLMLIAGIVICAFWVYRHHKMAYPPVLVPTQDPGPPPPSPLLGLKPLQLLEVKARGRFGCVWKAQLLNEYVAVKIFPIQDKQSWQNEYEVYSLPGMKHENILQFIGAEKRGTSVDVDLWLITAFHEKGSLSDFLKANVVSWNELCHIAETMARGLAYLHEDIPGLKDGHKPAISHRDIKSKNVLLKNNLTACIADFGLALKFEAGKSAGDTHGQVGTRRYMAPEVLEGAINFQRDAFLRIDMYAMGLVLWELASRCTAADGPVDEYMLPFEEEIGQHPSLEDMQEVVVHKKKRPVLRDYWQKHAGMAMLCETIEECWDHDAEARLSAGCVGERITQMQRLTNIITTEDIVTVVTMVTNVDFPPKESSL

Turning to `COc1ncc(-c2ccc3nccc(/C(C)=C/C(=O)N4CCN(C)CC4)c3c2)cc1NS(=O)(=O)c1ccc(F)cc1F`, the Activity was determined as 100% in series [1]; 49% in series [2]; 91% in series [3]; 54% in [4]; 22% in series [5]; 92% in [6]. The Activity is 0% in series [7]; 78% in series [8]; 0% in [9]; 0% in series [10]; 0% in series [11]; 45% in [12]. Moreover, the Activity amounted to 35% in series [13]; 70% in series [14]; 87% in series [15]; 82% in [16]; 0.1% in series [17]. In series [18], the inhibition result was “Active”. Further, in series [19], the half-life (usually the time in which the quantity being followed falls by half) is 1.85 h. In addition, in [20], the mean residence time MRT last (as a rule, a mean duration of stay, worked out from the concentration-time curve) is 1.9 h. For the same compound, the TGI result in the series with U-87 MG was “Active”.
